Consider 2 compounds from ChEMBL document CHEMBL1137704, “Photodynamic inactivation of Candida albicans sensitized by tri- and tetra-cationic porphyrin derivatives” (Eur J Med Chem, 2009).

Data set [1] has as its system Candida albicans. The data set is described as follows: Drug uptake in Candida albicans PC31 at 10^7 CFU/ml cellular density assessed per 10^6 cells at 5 uM after 30 mins by fluorescence emission analysis. It counts as ADME, organism-based. To be noted: in vivo, 0.5 h. In a few lines:
(§1)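 Stationary-phase yeast (overnight Sabouraud broth, 37 °C) washed into 10 mM PBS pH 7.0, 2 mL suspensions incubated with sensitizer in the dark at 37 °C. Cells pelleted, resuspended in 2% aqueous SDS, kept overnight at 4 °C, sonicated 30 min. Porphyrin quantified by fluorescence (exc 418, em 650 nm) against SDS calibration standards, normalized to total cell number. Three separate experiments.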

Data set [2] relates to Candida albicans. Description: Drug uptake in Candida albicans PC31 at 10^6 CFU/ml cellular density assessed per 10^6 cells at 5 uM after 30 mins by fluorescence emission analysis. It counts as ADME, organism-based. The conditions noted are these: in vivo, 0.5 h. In short, it runs like this: as §1
Data set [3] deals with Candida albicans. Description: Drug uptake in Candida albicans PC31 at 10^6 CFU/ml cellular density assessed per 10^6 cells at 1 uM after 30 mins by fluorescence emission analysis. To be noted: in vivo, 0.5 h. It counts as ADME, organism-based. In short, it runs like this: as §1
Data set [4] deals with Candida albicans. Description: Drug uptake in Candida albicans PC31 at 10^8 CFU/ml cellular density assessed per 10^6 cells at 5 uM after 30 mins by fluorescence emission analysis. It counts as ADME, organism-based. To be noted: in vivo, 0.5 h. In a few lines:
as §1

The subject of data set [5] is Candida albicans. The data set is described as follows: Phototoxicity against Candida albicans PC31 in PBS at 10^6 CFU/ml cellular density assessed as cellular inactivation at 5 uM after 30 mins irradiated with visible light for 30 mins. It counts as functional. In a few lines: (§2)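 Overnight stationary-phase cells in 10 mM PBS pH 7.0 (2 mL) were dark-incubated with porphyrin for 30 min at 37 °C, then exposed to a 150 W slide-projector lamp filtered through 2.5 cm of water. Dark and light-only controls were included. Survivors were counted as CFU after serial dilution, plating in triplicate on Sabouraud agar and ~48 h at 37 °C. Three separate experiments.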

The subject of data set [6] is Candida albicans. Description: Phototoxicity against Candida albicans PC31 in PBS at 10^6 CFU/ml cellular density assessed as cellular inactivation at 5 uM after 30 mins irradiated with visible light for 5 mins. It counts as functional. In short, it runs like this: as §2
The subject of data set [7] is Candida albicans. The data set is described as follows: Phototoxicity against Candida albicans PC31 in PBS at 10^7 CFU/ml cellular density assessed as cellular inactivation at 5 uM after 30 mins irradiated with visible light for 30 mins. It counts as functional. In a few lines:
as §2

In data set [8] the test system is Candida albicans. The data set is described as follows: Phototoxicity against Candida albicans PC31 in PBS at 10^6 CFU/ml cellular density at 5 uM after 30 mins in dark at 37 deg C. It counts as functional, organism-based. In short, it runs like this:
as §2

Data set [9] deals with Candida albicans. Description: Phototoxicity against Candida albicans PC31 in PBS at 10^6 CFU/ml cellular density pretreated for 30 mins irradiated with visible light for 15 mins. It counts as functional, organism-based. In short, it runs like this:
as §2

Active and inactive are the calls of the source. No cut-off for these calls is given here.

For the compound `C[N+](C)(C)c1ccc(-c2c3nc(c(-c4ccc([N+](C)(C)C)cc4)c4ccc([nH]4)c(-c4ccc([N+](C)(C)C)cc4)c4nc(c(-c5ccc(C(F)(F)F)cc5)c5ccc2[nH]5)C=C4)C=C3)cc1.[I-].[I-].[I-]`, the Drug uptake with Candida albicans [1] is 0.12 nmol; with Candida albicans [2] it was 1.48 nmol; with Candida albicans [3], 0.32 nmol; in the data set on Candida albicans [4] it was 0.01 nmol. The Activity in the data set with Candida albicans [5] is recorded as more than 99.9994%; in the data set with Candida albicans [6], 99.99%; with Candida albicans [7] it was 99.9%.
In turn, `O=S(=O)([O-])c1ccc(-c2c3nc(c(-c4ccc(S(=O)(=O)[O-])cc4)c4ccc([nH]4)c(-c4ccc(S(=O)(=O)[O-])cc4)c4ccc([nH]4)c(-c4ccc(S(=O)(=O)[O-])cc4)c4nc2C=C4)C=C3)cc1.[Na+].[Na+].[Na+].[Na+]` displayed a Drug uptake with Candida albicans [3] of 0.03 nmol. Besides, the result in the data set with Candida albicans [8] and with Candida albicans [5] was inactive. Besides, the Activity result with Candida albicans [9] was “Dose-dependent effect”.
